LANA DNA inh = inhibitors of KSHV LANA C-terminal domain DNA binding; inhibition, % at 9 µM; 340,000 tested, 0.078% active; MBP-C-LANA/FAM-LBS DNA binding, fluorescence polarization;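 active = highest replicate inhibition at or above 60% at 9 µM, even if other replicates fall short; inactive = all replicates below 60% inhibition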;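 also: 0% = neutral control wells and 100% = 4 µM acridine orange control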
CAL PDZ FP-1 = inhibitors of human CAL PDZ peptide binding | Q9HD26 | purified CAL PDZ, TMR-peptide fluorescence polarization, 1 h | inhibition, % at 24.9 µM | 300,000 tested, 0.92% active | AID 602252;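 active = mean inhibition of at least 30% with at least half of replicates also reaching 30%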;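 also: 0% = DMSO neutral control and 100% = excess unlabeled competitor peptide PRC23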
miR122 inh = blocks miR-122 activity in Huh7 sensor cells | Huh7 miR-122 Renilla luciferase sensor, 48 h; neutral wells = 0, positive control = 100 | activation (reporter increase), % at 12.5 µM | 340,000 tested, 0.3% active | AID 602342;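 active = mean replicate activation score at least 90 and every replicate individually at or above 90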;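 also: higher luciferase means less miR-122 activity so hits act as miR-122 inhibitors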
Keap1 Nrf2 FP = disrupts human Keap1 binding to Nrf2 peptide; AID 504523; Q14145; 340,000 tested, 0.15% active; Keap1 Kelch-Nrf2 peptide fluorescence polarization, 1536-well; inhibition, % at 9.4 µM; in the data active = inhibition above about 12%;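 also: human Keap1 Kelch domain with fluorescein labeled Nrf2 9mer peptide probe; 0% = neutral control wells and 100% = peptide positive control; higher means more block of Keap1 binding to Nrf2 peptide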
Target sequence (Q14145 whole entry, looked up, the tested form may be a part): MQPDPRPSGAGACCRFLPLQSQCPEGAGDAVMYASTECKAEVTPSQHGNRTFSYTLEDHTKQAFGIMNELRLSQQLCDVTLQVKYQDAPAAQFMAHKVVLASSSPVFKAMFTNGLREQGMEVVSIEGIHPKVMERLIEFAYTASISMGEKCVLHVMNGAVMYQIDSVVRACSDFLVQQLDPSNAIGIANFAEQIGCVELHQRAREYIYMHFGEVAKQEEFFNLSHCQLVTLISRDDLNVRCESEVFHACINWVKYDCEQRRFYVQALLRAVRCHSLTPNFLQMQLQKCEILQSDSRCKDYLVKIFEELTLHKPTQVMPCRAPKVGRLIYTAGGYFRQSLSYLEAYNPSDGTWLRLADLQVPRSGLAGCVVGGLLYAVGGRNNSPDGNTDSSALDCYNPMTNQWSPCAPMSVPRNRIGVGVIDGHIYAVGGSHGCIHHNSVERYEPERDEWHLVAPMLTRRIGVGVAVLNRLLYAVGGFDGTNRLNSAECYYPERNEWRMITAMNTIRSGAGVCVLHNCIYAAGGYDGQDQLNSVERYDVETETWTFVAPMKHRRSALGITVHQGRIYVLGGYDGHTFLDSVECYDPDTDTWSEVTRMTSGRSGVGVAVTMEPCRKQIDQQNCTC
CAL PDZ FP-2 = blocks peptide binding to human CAL PDZ domain | Q9HD26 | purified CAL PDZ, TMR-peptide fluorescence polarization, 1 h | inhibition, % at 20 µM | 330,000 tested, 0.02% active | AID 504414;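 active = highest replicate inhibition of at least 40%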;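 also: plate controls were DMSO neutral control wells for no effect and unlabeled competitor peptide control wells for full effect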
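Test system: purified CerCALP PDZ construct; Compound dosing: one concentration, 20 µM compound; Also added: TMR-labelled reporter peptide T*-PRC34 bound in PDZ groove; Read-out: inhibition from polarization loss; Controls: unlabelled peptide and DMSO controls; Signal: FP readout, S and P plane fluorescence; Incubation: 1 h at RT.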
Numbers without * were called inactive; · = not tested or not shown; + = active, no number; [ ] = dose if it differs, or a comment. Hits are enriched below; roughly 1.1% of the tested compounds scored in any of these assays.

SMILES	LANA DNA inh	CAL PDZ FP-1	miR122 inh	Keap1 Nrf2 FP	CAL PDZ FP-2
C[C@H]1CN([C@@H](C)CO)C(=O)Cc2cc(NC(=O)CCCCCC(=O)Nc3ccccc3N)ccc2O[C@H]1CN(C)S(=O)(=O)c1cn(C)cn1	·	·	-1[16.7 µM]	·	·
C[C@@H]1CN([C@H](C)CO)C(=O)c2cc(NC(=O)c3ccncc3)ccc2O[C@@H](C)CCCCO[C@@H]1CN(C)CC1CCCCC1	·	·	0[16.7 µM]	·	·
Cc1c(NS(=O)(=O)c2cccs2)cccc1-c1nc2cccnc2s1	0	-6	·	-6	-2
O=C(Nc1ccccc1Oc1ccsc1C(=O)O)c1ccccc1	0	39*	·	0	-3
O=C(O)CCC1(CCC(=O)O)CCCC(CCC(=O)O)(CCC(=O)O)C1=O	2	80*	-10	-3	0
Cc1ccc(S(=O)(=O)Nc2ccc3c(c2)C(=O)N([C@H](C)CO)C[C@H](C)[C@H](CN(C)S(=O)(=O)c2ccc(C)cc2)O3)cc1	·	·	-3[16.7 µM]	·	·
Cn1cnc(S(=O)(=O)N2CCCCN3[C@@H](CO)[C@@H](c4ccc(-c5ccccc5F)cc4)[C@@H]3C2)c1	·	·	-6[16.7 µM]	·	·
CC(=O)N1c2ccc(S(=O)(=O)NCC3CCC(C(=O)Nc4cc(C)ccn4)CC3)cc2CC1C (configuration not stated)	-1	-4	-11	-5	-2
COc1ccc(CCNC(=O)Cn2c(=O)n(-c3cc(F)ccc3F)c(=O)c3sccc32)cc1OC	0	2	-6	-3	-1
O=C1c2ccccc2NC(c2cn[nH]c2-c2ccc(Cl)cc2)N1O (configuration not stated)	8	-10	·	12*	-3
Nn1c(SCC(=O)Nc2cccc(S(N)(=O)=O)c2)nnc1C1CC1	-1	70*	·	-2	0
C=CCNC(=S)NNC(=O)c1ccc(C)c(Cl)c1	2	67*	-9	-4	-1
Cc1noc(C)c1NC(=O)Nc1ccc2c(c1)C(=O)N([C@H](C)CO)C[C@@H](C)[C@@H](CN(C)Cc1ccccc1)OCCCC[C@H](C)O2	·	·	6[16.7 µM]	·	·
C[C@H]1CN([C@@H](C)CO)C(=O)Cc2cc(NC(=O)CCC(F)(F)F)ccc2O[C@H]1CN(C)CC1CCCCC1	·	·	-4[16.7 µM]	·	·
COc1ccc(NC(=O)N(C)C[C@H]2OCCCC[C@@H](C)Oc3ccc(NS(=O)(=O)c4c(C)noc4C)cc3C(=O)N([C@@H](C)CO)C[C@H]2C)cc1	·	·	-5[16.7 µM]	·	·
C[C@@H]1CCCCO[C@H](CN(C)C(=O)Nc2ccc(F)cc2)[C@@H](C)CN([C@H](C)CO)C(=O)c2cc(NS(C)(=O)=O)ccc2O1	·	·	11[16.7 µM]	·	·
Nc1ccc(C(=O)Nc2ccc3c(O)cc(S(=O)(=O)O)cc3c2)cc1	116*	·	-5	-15	0
Cc1nc2ccccn2c1-c1ccnc(=S)[nH]1	0	+	·	-1	-1
Cc1ccc(N2C(=O)CC(N(O)C3CC(=O)N(c4ccc(C)cc4)C3=O)C2=O)cc1 (configuration not stated)	1	59*	3	0	-2
CCCC(=O)Nc1ccc2c(c1)OC[C@@H](C)N(CCc1ccccc1)C[C@@H](C)[C@@H](OC)CN(C)C2=O	·	·	-12[16.7 µM]	·	·
CCn1c(=O)c2cc(S(=O)(=O)NC3CCCCC3)ccc2n(CC)c1=O	-1	-2	98*	-1	-2
c1ccc(N/N=C(\Cc2nc3ccccc3[nH]2)c2ccccc2)cc1	-2	-2	-2	1	-4
CCc1cc(=O)oc2c3c(cc(OCC(=O)NC4CC4)c12)OC(C)(C)CC3	0	4	1	-2	-2
COc1ccccc1CC(=O)NCc1nn(-c2ccccc2)nc1C	1	65*	·	-7	1
COc1ccc(Cn2c(-c3ccco3)nc3oc4cc(OC)ccc4c(=O)c3c2=O)cc1	0	38*	-4	1	-2
SMILES	LANA DNA inh	CAL PDZ FP-1	miR122 inh	Keap1 Nrf2 FP	CAL PDZ FP-2
CCOC(=O)Cc1nc2ccccc2n(CC#N)c1=O	8	76*	5	-7	0
COc1ccccc1NS(=O)(=O)c1cc(NC(=S)NCC2CCCO2)ccc1C (configuration not stated)	0	5	99*	-9	-1
O=C(OCC(=O)N1CCOCC1)c1ccccc1O	0	-7	-6	-3	-1
COc1cc(OC)c(C(=O)Nc2cccc3ccccc23)cc1OC	2	33*	-2	1	-2
O=C(C1CCN(S(=O)(=O)c2cnc[nH]2)CC1)N1CCN(c2ccc([N+](=O)[O-])cc2)CC1	1	49*	-4	2	-1
COc1cc(S(=O)(=O)NCc2cccnc2)c(OC)cc1Br	-1	-3	108*	1	-1
Cc1ccc(-c2nnc(Nc3ccc4c(c3)OCO4)c3ccccc23)cc1S(N)(=O)=O	0	·	180*	-9	1
C[C@H](CO)N1C[C@H](C)[C@@H](CN(C)Cc2cncnc2)Oc2ncc(/C=C/c3ccccc3)cc2C1=O	·	·	0[16.7 µM]	·	·
Cc1cc(NS(=O)(=O)c2c(C(=O)N3CCOCC3)c(C)n(C)c2C)ccc1Br	-2	78*	52	-6	-1
O=C(Nc1cccc(Cl)c1)N[C@@H]1CC[C@@H](CCNC(=O)C2CCCC2)O[C@H]1CO	·	·	-4[16.7 µM]	·	·
Cc1ccc(NC(=O)COCC(=O)Nc2ccc(C)cc2)cc1	-1	-3	8	-1	1
COc1cc(OC)c(N(C)S(=O)(=O)c2cccc(C(=O)OCc3c(C)noc3C)c2)cc1Cl	0	3	·	2	-1
COc1cc(OC)c(-c2c3cc(O)c(=O)cc-3oc3cc(O)c(O)cc23)cc1OC	-32	-97	·	-199	-4
OC(CNCc1ccccc1)(c1ccccc1)c1ccccc1	-2	-6	-6	1	0
CCOc1cc(C)c(S(=O)(=O)Nc2ccc3cn[nH]c3c2)cc1C	1	-2	124*	-2	-3
CCc1c(C)c(C#N)c2nc3ccccc3n2c1NCC1CCCO1 (configuration not stated)	0	31*	-20	3	0
CC(C)NC(=O)N(C)C[C@H]1Oc2ncc(C#CC3(O)CCCC3)cc2C(=O)N([C@H](C)CO)C[C@H]1C	·	·	-2[16.7 µM]	·	·
Cc1nn(C(C)C(=O)NCc2ccccc2Cl)c(=O)c2c1sc1ccccc12 (configuration not stated)	-5	70*	-2	-3	0
C[C@@H](O)C#Cc1ccc2c(c1)O[C@@H](CN(C)C(=O)CC1CC1)[C@@H](C)CN([C@@H](C)CO)S2(=O)=O	·	·	44[16.7 µM]	·	·
COc1ccc(OC(C)C(=O)NCc2cccnc2)cc1 (configuration not stated)	3	46*	-11	-3	·
CC(=O)Nc1ccc(NC(=O)COC(=O)C2(c3ccc(Cl)cc3)CCCC2)cc1	2	-2	·	1	-1
